Several values for one entry are separate records, joined by “and”; a condition that tells them apart may be missing. Identical values can stand only once.
Experiments:
[1] = tested on: L1210; assay: Compound was evaluated in vivo for antitumor activity after intraperitoneal administration against L1210(935) for mortality range at an optimal dose of 0.1 mg/kg/injection at 1-4 day schedule.; format: functional, Mus musculus
Method in brief: (§1)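 L1210 leukemia, maintained in DBA/2 mice, was given ip as 10⁵ cells on day 0 to F1 hybrid or strain-of-origin mice over 18 g, in groups of 8. Dosing was ip from day 1, and mortality was checked daily. Median day of death counts dying mice only. %ILS = 100×(treated − control median day of death)/control median. Tumor-free survivors were counted on day 60. Weight change is g/mouse at nadir.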

[2] = tested on: B16; assay: Compound was evaluated in vivo for antitumor activity against B16 melanoma after injecting the compound intravenously for optimal dose; format: functional, Mus musculus
Method in brief: (§2)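 30-60 mg tumor fragments implanted sc by trocar on day 0 into C57Bl/6-derived hosts (B16) or C3H/He-derived hosts (16/C). Drug given iv on days 6, 9 and 13 (B16) or 6, 9 and 12 (16/C), 10 mice per group. Tumors measured by caliper. T/C % taken from median tumor burden of treated vs control groups on day 15 (B16) or day 14 (16/C). Body weight change per mouse recorded at nadir.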

[3] = tested on: B16; assay: Compound was evaluated in vivo for antitumor activity against B16 melanoma 2 after injecting the compound intravenously for percent T/C; format: functional, Mus musculus
[4] = tested on: P388; assay: Compound was evaluated in vivo for antitumor activity after intraperitoneal administration against P388/L-PAM(12) for total dose at an optimal dose of 0.75 mg/kg/injection; format: functional, Mus musculus
[5] = tested on: P388; assay: Compound was evaluated in vivo for antitumor activity after intraperitoneal administration against P388 (1313) for change in body weight at an optimal dose of 0.5 mg/kg/injection; format: functional, Mus musculus
[6] = Compound was evaluated in vivo for antitumor activity against mammary adenocarcinoma 16/C after injecting the compound intravenously for change in body weight.; format: functional, Mus musculus; method in brief: as §2
[7] = tested on: L1210; assay: Compound was evaluated in vivo for antitumor activity after intraperitoneal administration against L1210(935) for total dose at an optimal dose of 0.5 mg/kg/injection at 1 day schedule.; format: functional, Mus musculus; method in brief: as §1
[8] = tested on: B16; assay: Compound was evaluated in vivo for antitumor activity against B16 melanoma 1 after injecting the compound intravenously for toxicity related death.; format: functional, Mus musculus
[9] = tested on: P388; assay: Compound was evaluated in vivo for antitumor activity after intraperitoneal administration against P388/L-PAM(14) for mortality range at an optimal dose of 0.1 mg/kg/injection at 1,2,3,4 day schedule.; format: functional, Mus musculus
[10] = tested on: B16; assay: Compound was evaluated in vivo for antitumor activity against B16 melanoma 1 after injecting the compound intravenously for total dose.; format: functional, Mus musculus
[11] = tested on: P388; assay: Compound was evaluated in vivo for antitumor activity after intraperitoneal administration against P388/L-PAM(14) for median day of death at an optimal dose of 0.125 mg/kg/injection at 1,4,7,11 day schedule.; format: functional, Mus musculus
[12] = tested on: P388; assay: Compound was evaluated in vivo for antitumor activity after intraperitoneal administration against P388 (1313) for mortality range at an optimal dose of 0.4 mg/kg/injection; format: functional, Mus musculus
[13] = tested on: P388; assay: Compound was evaluated in vivo for antitumor activity after intraperitoneal administration against P388/L-PAM(14) for mortality range at an optimal dose of 1 mg/kg/injection; format: functional, Mus musculus
[14] = tested on: L1210; assay: Compound was evaluated in vivo for antitumor activity after intraperitoneal administration against L1210(935)for % increase in life span at an optimal dose of 0.5 mg/kg/injection at 1,4,7,11day schedule.; format: functional; conditions: Mus musculus, L1210, ip; method in brief: as §1
[15] = tested on: L1210; assay: Compound was evaluated in vivo for antitumor activity after intraperitoneal administration against L1210(935) for mortality range at an optimal dose of 0.5 mg/kg/injection at 1,4,7,11day schedule.; format: functional, Mus musculus; method in brief: as §1
[16] = tested on: P388; assay: Compound was evaluated in vivo for antitumor activity after intraperitoneal administration against P388/L-PAM(14) for tumor free survivors at an optimal dose of 0.5 mg/kg/injection at one day schedule on day 60; format: functional, Mus musculus
[17] = tested on: L1210; assay: Compound was evaluated in vivo for antitumor activity after intraperitoneal administration against L1210(935) for total dose at an optimal dose of 0.1 mg/kg/injection at 1-4 day schedule.; format: functional, Mus musculus; method in brief: as §1
[18] = tested on: P388; assay: Compound was evaluated in vivo for antitumor activity after intraperitoneal administration against P388/L-PAM(14) for tumor free survivors at an optimal dose of 1 mg/kg/injection; format: functional, Mus musculus
[19] = tested on: B16; assay: Compound was evaluated in vivo for antitumor activity against B16 melanoma 1 after injecting the compound intravenously for median tumor burden; format: functional, Mus musculus
[20] = Compound was evaluated in vivo for antitumor activity against Lewis Lung cercinoma after injecting the compound intravenously for optimal dose; format: functional, Mus musculus
Method in brief: (§3)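 Lewis lung carcinoma: 10^6 cells implanted im into C57Bl/6-derived hosts. Drug given iv on days 5, 9 and 13, 10 mice per group. Median tumor burden and weight nadir recorded. Survivors were killed on day 19, and their lungs were fixed in Fekete solution so that macroscopic metastases could be counted.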

[21] = tested on: B16; assay: Compound was evaluated in vivo for antitumor activity against B16 melanoma after injecting the compound intravenously for change in body weight.; format: functional, Mus musculus; method in brief: as §2
[22] = Compound was evaluated in vivo for antitumor activity against Lewis Lung cercinoma after injecting the compound intravenously for total dose.; format: functional, Mus musculus; method in brief: as §3
[23] = tested on: P388; assay: Compound was evaluated in vivo for antitumor activity after intraperitoneal administration against P388 (1313) for change in body weight at an optimal dose of 0.2 mg/kg/injection; format: functional, Mus musculus
[24] = tested on: L1210; assay: Compound was evaluated in vivo for antitumor activity after intraperitoneal administration against L1210(935) for median day of death at an optimal dose of 0.25 mg/kg/injection at 1,4,7,11day schedule.; format: functional, Mus musculus; method in brief: as §1
[25] = Compound was evaluated in vivo for antitumor activity against Lewis Lung cercinoma after injecting the compound intravenously for median tumor burden; format: functional, Mus musculus; method in brief: as §3
[26] = tested on: L1210; assay: Compound was evaluated in vivo for antitumor activity after intraperitoneal administration against L1210(935)for change in body weight at an optimal dose of 0.25 mg/kg/injection at 1,4,7,11day schedule.; format: functional, Mus musculus; method in brief: as §1
[27] = Compound was evaluated in vivo for antitumor activity against Glasgow osteogenic sarcoma after injecting the compound intravenously for change in body weight.; format: functional, Mus musculus
Method in brief: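 Glasgow osteogenic sarcoma in C57Bl/6-derived hosts: 30-60 mg fragments implanted sc by trocar on day 0. Drug given iv on days 3, 6 and 9, 7 mice per group. Tumors measured by caliper. Median tumor burden recorded on day 10. Body weight change per mouse recorded at nadir. Toxicity-related deaths counted.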

[28] = tested on: L1210; assay: Compound was evaluated in vivo for antitumor activity after intraperitoneal administration against L1210(935)for % increase in life span at an optimal dose of 0.25 mg/kg/injection at 1,4,7,11day schedule.; format: functional; conditions: Mus musculus, L1210, ip; method in brief: as §1
[29] = tested on: M5076; assay: Compound was evaluated in vivo for antitumor activity against M5076 after injecting the compound intravenously for optimal dose; format: functional, Mus musculus
[30] = tested on: P388; assay: Compound was evaluated in vivo for antitumor activity after intraperitoneal administration against P388/L-PAM(14) for mortality range at an optimal dose of 0.5 mg/kg/injection at 1,4,7,11 day schedule.; format: functional, Mus musculus
[31] = tested on: L1210; assay: Compound was evaluated in vivo for antitumor activity after intraperitoneal administration against L1210(935) for tumor free survivors at an optimal dose of 0.1 mg/kg/injection at 1-4 day schedule.; format: functional, Mus musculus; method in brief: as §1
[32] = tested on: P388; assay: Compound was evaluated in vivo for antitumor activity after intraperitoneal administration against P388 (1313) for % increase in life span at an optimal dose of 0.2 mg/kg/injection; format: functional; conditions: Mus musculus, P388, ip

Q: What does the source list for CN(C)CCCNc1ncnc2c1C(=O)C(N1CC1)=C(N1CC1)C2=O?
A: Mortality [1]: 14 days; Optimal dose [2]: 0.4 mg/kg and 0.2 mg/kg; T/C [3]: 53%; Optimal dose [4]: 0.75 mg/kg; Change in body weight [5]: 0 g mouse-1; Change in body weight [6]: 0.5 g mouse-1 and 1 g mouse-1; Total dose [7]: 0.5 mg/kg; Toxicity [8]: 0; Mortality [9]: 21 days; Total dose [10]: 1.8 mg/kg; Median day of death [11]: 15.5; Mortality [12]: 39 days; Mortality [13]: 26 days; ILS at 0.5 mg/kg [14]: 27%; Mortality [15]: 18 days; Survivors [16]: 0; Total dose [17]: 0.4 mg/kg; Survivors [18]: 0; Tumor burden [19]: 27.8; Optimal dose [20]: 0.4 mg/kg and 0.2 mg/kg; Change in body weight [21]: 0.9 g mouse-1 and 0.8 g mouse-1; Total dose [22]: 1.2 mg/kg and 0.6 mg/kg; Change in body weight [23]: 1.3 g mouse-1; Median day of death [24]: 13; Tumor burden [25]: 7717 mg and 7748 mg; Change in body weight [26]: 1.6 g mouse-1; Change in body weight [27]: 0.6 g mouse-1; ILS at 0.25 mg/kg [28]: 18%; Optimal dose [29]: 1 mg/kg; Mortality [30]: 32 days; Survivors [31]: 0; ILS at 0.2 mg/kg [32]: 62%

From ChEMBL document CHEMBL1125740, “Heterocyclic quinones. 17. A new in vivo active antineoplastic drug: 6,7-bis(1-aziridinyl)-4-[[3-(N,N-dimethylamino)propyl]amino]-5,8- quinazolinedione” (J Med Chem, 1991)
